From ChEMBL document CHEMBL1129493 (J Med Chem, 1996)
≈ marks a conversion by molar mass, not a printed value. Calls of active or inactive are those of the source.

Assays:
143B = experiment: Cytotoxic Activity was evaluated against 143B (TK-) tumor cells; assay type: functional, cell-based; details: Homo sapiens
Outline: (§1)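 Cytotoxicity was read by MTT dye reduction for suspension cultures or sulforhodamine B for monolayer cultures. For reversal of multidrug resistance, reserpine was added as reversing agent ([…] as printed).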

A549 = experiment: Cytotoxic activity evaluated against A549 tumor cells; details: Homo sapiens
[1] = Relative concentration of compound in brain compared to concentration in plasma (0.4 ug/mL) at the time of tissue collection from mice; relative concentration; assay type: ADME, organism-based; details: mouse, read-out: Activity
Candida albicans = experiment: Minimum inhibitory concentration evaluated against Candida albicans; assay type: functional
[2] = Cytotoxic activity was evaluated against Daoy tumor cells; assay type: functional, cell-based; details: Homo sapiens; outline: as §1
D54 cell line = experiment: Cytotoxic Activity was evaluated against D54 tumor cells; assay type: functional, cell-based; details: Homo sapiens; outline: as §1
Dihydrofolate reductase [3] = target: T1, Dihydrofolate reductase (Candida albicans, UniProt P22906); experiment: Inhibition of Dihydrofolate reductase enzyme from Candida albicans
T1 sequence (P22906 whole entry): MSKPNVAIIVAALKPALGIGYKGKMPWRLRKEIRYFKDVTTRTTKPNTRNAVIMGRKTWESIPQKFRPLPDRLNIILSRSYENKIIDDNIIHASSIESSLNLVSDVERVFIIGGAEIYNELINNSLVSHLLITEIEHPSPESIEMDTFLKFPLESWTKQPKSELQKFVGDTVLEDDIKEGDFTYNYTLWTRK

Dihydrofolate reductase [4] = target: T2, Dihydrofolate reductase (Homo sapiens, UniProt P00374); experiment: Inhibition of human recombinant Dihydrofolate reductase enzyme
T2 sequence (P00374 whole entry): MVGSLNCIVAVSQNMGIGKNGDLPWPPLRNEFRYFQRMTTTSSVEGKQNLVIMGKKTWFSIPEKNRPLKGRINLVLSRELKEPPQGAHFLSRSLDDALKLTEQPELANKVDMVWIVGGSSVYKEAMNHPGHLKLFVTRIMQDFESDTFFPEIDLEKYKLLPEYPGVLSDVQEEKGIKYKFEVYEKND

NCI-H460 = experiment: Cytotoxic Activity was evaluated against H460 tumor cells; assay type: functional, cell-based; details: Homo sapiens; outline: as §1
HCT-8 [5] = experiment: Activity was evaluated against HCT-8 tumor cells; assay type: functional, cell-based; details: Homo sapiens; outline: as §1
[6] = Cytotoxic activity was evaluated against L tumor cells; assay type: functional, cell-based; details: Mus musculus; outline: as §1
Mus musculus [7] = experiment: Effect on life span of mice with intracranially implanted P388 Leukemic cells at 10 mg/kg by subcutaneous injection; assay type: functional
Outline: (§2)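 CDF-1 female mice (18–20 g, 5 or 8/group); P388 leukemia, maintained by in vivo serial passage, implanted intracranially at 1 × 10^5 cells. Treatment started 24 h later; test agents suspended in 0.5% carboxymethyl cellulose plus 1% Tween 80, given sc or ip qd × 10. Read-out was percent increase in life span versus controls.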

Mus musculus [8] = experiment: Effect on life span of mice with intraperitoneally implanted P388 Leukemic cells at 10 mg/kg by subcutaneous injection; assay type: functional
Outline: (§3)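 CDF-1 female mice (18–20 g, 5 or 8/group); P388 or P388/ADR cells implanted ip at 1 × 10^6 cells. Dosing began 24 h later; agents suspended in 0.5% carboxymethyl cellulose plus 1% Tween 80, given sc or ip qd × 10. Read-out was percent increase in life span.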

Mus musculus [9] = experiment: Effect on life span of mice with intraperitoneally implanted P388/ADR Leukemic cells at 10 mg/kg by subcutaneous injection; assay type: functional; outline: as §3
Mus musculus [10] = species: Mus musculus; experiment: Effect on Pneumocystis carinii pneumonia in SCID mice in the presence of leucovorin; assay type: functional
Outline: (§4)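 SCID mice (10-11/group) were dosed prophylactically once daily from day 1 postinfection, 42 doses. Test drug in D5W was given ip, then leucovorin 12 mg/kg sc 30 min later. Trimethoprim 50 mg/kg plus sulfamethoxazole 250 mg/kg was given orally, and controls received D5W ip and sc. Lung impression smears were taken 24 h after the last dose and stained by immunofluorescence. Infection was scored 0-4 semilogarithmically, reported as mean ± SEM and as infected/total mice.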

Mus musculus [11] = species: Mus musculus; experiment: Number of mice infected to that of total number of mice (2/11); assay type: functional, organism-based
Mus musculus [12] = species: Mus musculus; experiment: Effect on Candida albicans nephritis and Meningitis in Immunosuppressed Mice brain; assay type: functional
Outline: (§5)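 Immunosuppressed CD-1 female mice (10/group) given cyclophosphamide ip, 160 and 40 mg/kg on days -4 and -1; C. albicans 5 × 10^4 cfu/mouse iv via lateral tail vein. Sc dosing of 20 or 50 mg/kg in sesame oil at 3, 7, 24, 30 h post-inoculation; sulfamethoxazole 200 mg/kg ip in D5W given 1 h before each dose. Kidney and brain cultured at 48 h; log cfu/g tissue.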

Mus musculus [13] = species: Mus musculus; experiment: Effect on Candida albicans nephritis and Meningitis in Immunosuppressed Mice brain in the presence of SMX; assay type: functional
Outline: (§6)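 Immunosuppressed CD-1 female mice (10/group; cyclophosphamide 160 and 40 mg/kg ip on days -4 and -1) inoculated iv via lateral tail vein with 5 × 10^4 cfu C. albicans. Compound sc in 0.1 mL sesame oil (20 or 50 mg/kg) at 3, 7, 24, 30 h; sulfamethoxazole 200 mg/kg ip in D5W 1 h before each dose. Kidney and brain cultured at 48 h; log cfu/g tissue, duplicate or single experiments.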

Mus musculus [14] = species: Mus musculus; experiment: Effect on Candida albicans nephritis and Meningitis in Immunosuppressed Mice kidney; assay type: functional; outline: as §5
Mus musculus [15] = species: Mus musculus; experiment: Effect on Candida albicans nephritis and Meningitis in Immunosuppressed Mice kidney in the presence of SMX; assay type: functional; outline: as §6
P388 [16] = experiment: Cytotoxic activity was evaluated against P388D1 tumor cells; assay type: functional, cell-based; details: Mus musculus; outline: as §1
U373 MG = experiment: Cytotoxic activity was evaluated against U373MG tumor cells; assay type: functional, cell-based, U-373MG ATCC; details: Homo sapiens; outline: as §1
U-87 MG = experiment: Cytotoxic activity was evaluated against U87MG tumor cells; assay type: functional, cell-based, U-87MG ATCC; details: Homo sapiens; outline: as §1
Vero = experiment: Cytotoxic Activity was evaluated against Vero tumor cells; assay type: functional, cell-based; details: Chlorocebus sabaeus; outline: as §1
HCT-8 [17] = experiment: Cytotoxic Activity was evaluated against HCT-8 tumor cells; assay type: functional, cell-based; details: Homo sapiens; outline: as §1
Mus musculus [18] = experiment: Effect on life span of mice with intracranially implanted P388 Leukemic cells; assay type: functional; outline: as §2
Mus musculus [19] = experiment: Effect on life span of mice with intraperitoneally implanted P388 Leukemic cells; assay type: functional; outline: as §3
Mus musculus [20] = experiment: Effect on life span of mice with intraperitoneally implanted P388/ADR Leukemic cells; assay type: functional; outline: as §3
Mus musculus [21] = species: Mus musculus; experiment: Effect on Pneumocystis carinii pneumonia in SCID mice in presence of leucovorin; assay type: functional; outline: as §4
Mus musculus [22] = species: Mus musculus; experiment: Number of mice infected to that of total number of mice ([…]/[…]); assay type: functional, organism-based
[23] = Tissue distribution of the in rat lung relative to plasma concentration of 1 mg/kg; relative concentration
[24] = Tissue distribution of the in rat brain relative to plasma concentration of 1 mg/kg; relative concentration
KB [25] = experiment: Cytotoxic activity was evaluated against KBV-1 cells in presence of reserpine; assay type: functional, Homo sapiens; outline: as §1
KB [26] = experiment: Cytotoxic activity was evaluated against KBV-1 cells; assay type: functional, Homo sapiens; outline: as §1
MCF7 [27] = experiment: Cytotoxic activity was evaluated against MCF-7 cells; assay type: functional, Homo sapiens; outline: as §1
MCF7 [28] = experiment: Cytotoxic activity was evaluated against MCF-7/ADR cells; assay type: functional, Homo sapiens; outline: as §1
MCF7 [29] = experiment: Cytotoxic activity was evaluated against MCF-7/ADR+Reserpine cells; assay type: functional, Homo sapiens; outline: as §1
KB 3-1 = experiment: Cytotoxic activity was evaluated against KB3-1 cells; assay type: functional, Homo sapiens; outline: as §1
P388 [30] = experiment: Cytotoxic activity was evaluated against P388D1/ADR cells; assay type: functional, Mus musculus; outline: as §1
P388 [31] = experiment: Cytotoxic Activity was evaluated against P388D1 cells; assay type: functional, Mus musculus; outline: as §1
P388 [32] = experiment: Cytotoxic activity was evaluated against P388/ADR + reserpine cells; assay type: functional, Mus musculus; outline: as §1
Mus musculus [33] = species: Mus musculus

CCC(CC)n1c(C)cc2c3c(N)nc(N)nc3ccc21
IC50 (143B): 0.8 nM
IC50 (A549): 0.4 nM
Kp [1]: 10
MIC (Candida albicans): 0.025 µg/mL (≈ 0.0882 µM)
IC50 [2]: 2.3 nM
IC50 (D54 cell line): 4.6 nM
Ki (Dihydrofolate reductase [3]): 0.03 nM
Ki (Dihydrofolate reductase [4]): 0.0003 nM
IC50 (NCI-H460): 0.5 nM
IC50 (HCT-8 [5]): 0.74 nM
IC50 [6]: 0.6 nM
Increase in life-span (Mus musculus [7]): 50%
Increase in life-span (Mus musculus [8]): 80%
Increase in life-span (Mus musculus [9]): 20%
Infection score (Mus musculus [10]): 0.18
No. of mice infected /total (Mus musculus [11]): Number of mice infected to that of total number of mice (2/[…])
Log cfu/g of tissue (Mus musculus [12]): 3.6
Log cfu/g of tissue (Mus musculus [13]): 3.4
Log cfu/g of tissue (Mus musculus [14]): 3.4
Log cfu/g of tissue (Mus musculus [15]): 2.5
IC50 (P388 [16]): 0.12 nM
IC50 (U373 MG): 2.3 nM
IC50 (U-87 MG): 2.1 nM
IC50 (Vero): 1 nM

COc1ccc(OC)c(Cc2cnc3nc(N)nc(N)c3c2C)c1 [PIRITREXIM]
IC50 (A549): 24 nM
MIC (Candida albicans): > 10 µg/mL
IC50 [2]: 70 nM
IC50 (D54 cell line): 230 nM
Ki (Dihydrofolate reductase [3]): 1.9 nM
Ki (Dihydrofolate reductase [4]): 0.025 nM
IC50 (NCI-H460): 260 nM
IC50 (HCT-8 [17]): 68 nM
IC50 [6]: 76 nM
Increase in life-span (Mus musculus [18]): 0%
Increase in life-span (Mus musculus [19]): 40%
Increase in life-span (Mus musculus [20]): -5%
Infection score (Mus musculus [21]): 3.27
No. of mice infected /total (Mus musculus [22]): Number of mice infected to that of total number of mice ([…]/[…])
IC50 (P388 [16]): 21 nM
IC50 (U373 MG): 55 nM
IC50 (U-87 MG): 48 nM
IC50 (Vero): 30 nM

Cc1cc2c3c(N)nc(N)nc3ccc2n1C
MIC (Candida albicans): 0.1 µg/mL (≈ 0.44 µM)
Ki (Dihydrofolate reductase [4]): 0.087 nM
IC50 (HCT-8 [5]): 85 nM

CC(C)n1c(C(C)(C)C)cc2c3c(N)nc(N)nc3ccc21
MIC (Candida albicans): 0.05 µg/mL (≈ 0.168 µM)
Ki (Dihydrofolate reductase [3]): < 0.06 nM
Ki (Dihydrofolate reductase [4]): 0.0002 nM
IC50 (HCT-8 [5]): 1.3 nM

CCc1cc2c3c(N)nc(N)nc3ccc2n1C
MIC (Candida albicans): 0.1 µg/mL (≈ 0.414 µM)
Ki (Dihydrofolate reductase [3]): 1.3 nM
Ki (Dihydrofolate reductase [4]): 0.029 nM
IC50 (HCT-8 [5]): 8 nM

Cc1nc(N)nc(N)c1-c1ccc(Cl)c(Cl)c1 [METOPRINE]
Kp [23]: 31
Kp [24]: 6.5

Cn1ccc2c3c(N)nc(N)nc3ccc21
MIC (Candida albicans): 1.6 µg/mL (≈ 7.5 µM)
Ki (Dihydrofolate reductase [3]): 25 nM
Ki (Dihydrofolate reductase [4]): 0.23 nM
IC50 (HCT-8 [5]): 580 nM

CC(C)c1cc2c(ccc3nc(N)nc(N)c32)[nH]1
MIC (Candida albicans): 0.05 µg/mL (≈ 0.207 µM)
Ki (Dihydrofolate reductase [3]): 0.16 nM
Ki (Dihydrofolate reductase [4]): 0.01 nM

CCCc1cc2c3c(N)nc(N)nc3ccc2n1CC
MIC (Candida albicans): 0.1 µg/mL (≈ 0.371 µM)
Ki (Dihydrofolate reductase [3]): 0.65 nM
Ki (Dihydrofolate reductase [4]): 0.024 nM
IC50 (HCT-8 [5]): 3.1 nM

CC[C@]1(O)C[C@@H]2CN(CCc3c([nH]c4ccccc34)[C@@](C(=O)OC)(c3cc4c(cc3OC)N(C)[C@H]3[C@@](O)(C(=O)OC)[C@H](OC(C)=O)[C@]5(CC)C=CCN6CC[C@]43[C@@H]65)C2)C1 [VINBLASTINE]
Relative IC50 (KB [25]): 1.3
Relative IC50 (KB [26]): 2000
Relative IC50 (MCF7 [27]): 1
Relative IC50 (MCF7 [28]): 17500
Relative IC50 (MCF7 [29]): 0.5
Relative IC50 (KB 3-1): 1
Relative IC50 (P388 [30]): 19 nM
Relative IC50 (P388 [31]): 1
Relative IC50 (P388 [32]): 0.2 nM

COc1cc(Cc2cnc(N)nc2N)cc(OC)c1OC
No. of mice infected /total (Mus musculus [33]): Partially active

CCc1cc2c3c(N)nc(N)nc3ccc2n1C(C)(C)C
MIC (Candida albicans): > 0.1 µg/mL
IC50 (HCT-8 [5]): 1.3 nM

Cc1cc2c3c(N)nc(N)nc3ccc2n1C(C)C
MIC (Candida albicans): 0.025 µg/mL (≈ 0.0979 µM)
Ki (Dihydrofolate reductase [3]): 0.22 nM
Ki (Dihydrofolate reductase [4]): 0.0064 nM
IC50 (HCT-8 [5]): 7.4 nM
